Data published in ChEMBL document CHEMBL1155725, “Antimicrobial cuparene-type sesquiterpenes, enokipodins C and D, from a mycelial culture of Flammulina velutipes” (2001).
Calls of active or inactive are those of the source. No cut-off for these calls is given here.

How the values were obtained:
Escherichia coli [1] = assay: Antimicrobial activity against Escherichia coli AHU1714 at 50 ug/8 mm disk after 18 hrs by paper disk method; format: functional
How it was run: (§1)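 Disk diffusion: 25 or 50 µg sample in acetone (20 µL) on air-dried 8 mm paper disk, placed on agar seeded with organism; plates held overnight at 4 °C for diffusion, then 37 °C for 18 h. Read-out: diameter of clear inhibition zone; triplicate.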

Bacillus subtilis [2] = assay: Antimicrobial activity against Bacillus subtilis LMA0011 at 50 ug/8 mm disk after 18 hrs by paper disk method; format: functional; how it was run: as §1
Cladosporium herbarum = assay: Antifungal activity against Cladosporium herbarum AHU9262 after 3 days by TLC plate assay; format: functional, organism-based
How it was run: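 TLC bioautography: EtOAc extract of culture filtrate (equivalent to 0.25 mL medium) developed in CHCl3–MeOH 25:1, sprayed with C. herbarum spore suspension, incubated 25 °C under humid conditions for 3 days; inhibitory zones matched to UV 254 nm spots.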

Pseudomonas fluorescens [3] = assay: Antimicrobial activity against Pseudomonas fluorescens AHU1719 at 25 ug/8 mm disk after 18 hrs by paper disk method; format: functional; how it was run: as §1
Staphylococcus aureus [4] = assay: Antimicrobial activity against Staphylococcus aureus AHU1142 at 50 ug/8 mm disk after 18 hrs by paper disk method; format: functional; how it was run: as §1
Bacillus subtilis [5] = assay: Antimicrobial activity against Bacillus subtilis LMA0011 at 25 ug/8 mm disk after 18 hrs by paper disk method; format: functional; how it was run: as §1
Pseudomonas fluorescens [6] = assay: Antimicrobial activity against Pseudomonas fluorescens AHU1719 at 50 ug/8 mm disk after 18 hrs by paper disk method; format: functional; how it was run: as §1
Staphylococcus aureus [7] = assay: Antimicrobial activity against Staphylococcus aureus AHU1142 at 25 ug/8 mm disk after 18 hrs by paper disk method; format: functional; how it was run: as §1
Escherichia coli [8] = assay: Antimicrobial activity against Escherichia coli AHU1714 at 25 ug/8 mm disk after 18 hrs by paper disk method; format: functional; how it was run: as §1
Bacillus subtilis [9] = assay: Antimicrobial activity against Bacillus subtilis LMA0011 at 12.5 ug/8 mm disk after 18 hrs by paper disk method; format: functional
How it was run: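 Positive-control disk diffusion: pentachlorophenol 12.5 µg on 8 mm paper disk on seeded agar; overnight at 4 °C, then 37 °C for 18 h; clear inhibition-zone diameter measured; triplicate.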

Structure (SMILES) | inhibition zone (IZ) (Escherichia coli [1]) | inhibition zone (IZ) (Bacillus subtilis [2]) | Activity (Cladosporium herbarum) | inhibition zone (IZ) (Pseudomonas fluorescens [3]) | inhibition zone (IZ) (Staphylococcus aureus [4]) | inhibition zone (IZ) (Bacillus subtilis [5]) | inhibition zone (IZ) (Pseudomonas fluorescens [6]) | inhibition zone (IZ) (Staphylococcus aureus [7]) | inhibition zone (IZ) (Escherichia coli [8]) | inhibition zone (IZ) (Bacillus subtilis [9])
Cc1cc2c(cc1O)[C@@]1(C)CC[C@@](O)(O2)C1(C)C [ENOKIPODIN A] | 0 mm | 32.6 mm | Active | 0 mm | 25.2 mm | 28 mm | 0 mm | 19.2 mm | 0 mm | 
CC1=CC(=O)C([C@@]2(C)CCC(=O)C2(C)C)=CC1=O [ENOKIPODIN B] | 0 mm | 21 mm | Active |  | 14 mm | 17 mm |  | 0 mm | 0 mm | 
Cc1cc2c(cc1O)[C@@]1(C)[C@H](O)C[C@@](O)(O2)C1(C)C [ENOKIPODIN C] | 0 mm | 26 mm | Active | 0 mm | 21.2 mm | 20 mm | 0 mm | 18 mm | 0 mm | 
CC1=CC(=O)C([C@@]2(C)[C@H](O)CC(=O)C2(C)C)=CC1=O [ENOKIPODIN D] | 0 mm | 16 mm | Active |  | 11.6 mm | 11 mm |  | 0 mm | 0 mm | 
Oc1c(Cl)c(Cl)c(Cl)c(Cl)c1Cl [PENTACHLOROPHENOL] |  |  |  |  |  | 31 mm |  |  |  | 26.6 mm
